According to ChEMBL document CHEMBL1921792, “Synthesis and anticonvulsant activity of trans- and cis-2-(2,6-dimethylphenoxy)-N-(2- or 4-hydroxycyclohexyl)acetamides and their amine analogs” (Bioorg Med Chem, 2011):
Active and inactive are the calls of the source.

Key:
Mus musculus [1] = assay: Anticonvulsant activity in mouse assessed as protection against maximal electric shock-induced seizures at 30 mg/kg, ip after 0.5 hrs; format: functional, organism-based; design: dose 30 mg/kg
In short: (§1)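 Phase I maximal electroshock screen in mice. Compound given ip as a suspension in 0.5% methylcellulose at 30, 100 or 300 mg/kg, tested at 30 min and 4 h. Small groups (1–8); result is number protected/number tested.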

Mus musculus [2] = assay: Anticonvulsant activity in mouse assessed as protection against maximal electric shock-induced seizures at 30 mg/kg, ip after 4 hrs; format: functional, organism-based; design: dose 30 mg/kg; in short: as §1
Mus musculus [3] = assay: Anticonvulsant activity against subcutaneous pentylenetetrazole-induced seizures in mouse at 30 mg/kg, ip after 0.5 hrs; format: functional, organism-based; design: dose 30 mg/kg
In short: (§2)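 Phase I screen in mice. Compound given ip as a suspension in 0.5% methylcellulose, read at 30 min and 4 h. Pentylenetetrazole 85 mg/kg in 0.9% NaCl was injected sc into the posterior midline and animals watched ≥30 min. Protection meant no clonic spasm lasting ≥5 s. Groups of 1–8 animals; result is protected/tested.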

Mus musculus [4] = assay: Anticonvulsant activity against subcutaneous pentylenetetrazole-induced seizures in mouse at 30 mg/kg, ip after 4 hrs; format: functional, organism-based; design: dose 30 mg/kg; in short: as §2
Mus musculus [5] = assay: Anticonvulsant activity against subcutaneous pentylenetetrazole-induced seizures in mouse at 100 mg/kg, ip after 0.5 hrs; format: functional, organism-based; design: dose 100 mg/kg; in short: as §2
Mus musculus [6] = assay: Anticonvulsant activity in mouse assessed as protection against maximal electric shock-induced seizures at 3 mg/kg, ip after 0.5 hrs; format: functional, organism-based; design: dose 3 mg/kg
Mus musculus [7] = assay: Neurotoxicity in mouse assessed as inability to maintain equilibrium on rotarod at 30 mg/kg, ip after 0.5 hrs by rotarod test; format: toxicity, organism-based; design: dose 30 mg/kg, route intraperitoneal; conditions: in vivo
In short: (§3)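 Drug given ip to mice as a suspension in 0.5% methylcellulose. At the stated time after dosing, each mouse was placed on a 1 inch knurled rod turning at 6 rpm. Neurotoxicity = inability to stay balanced at least 1 min in each of three trials. Scored as animals toxic/animals tested in small groups.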

Mus musculus [8] = assay: Neurotoxicity in mouse assessed as inability to maintain equilibrium on rotarod at 100 mg/kg, ip after 0.5 hrs by rotarod test; format: toxicity, organism-based; design: dose 100 mg/kg, route intraperitoneal; conditions: in vivo; in short: as §3
Mus musculus [9] = assay: Neurotoxicity in mouse assessed as inability to maintain equilibrium on rotarod at 300 mg/kg, ip after 0.5 hrs by rotarod test; format: toxicity, organism-based; design: dose 300 mg/kg, route intraperitoneal; conditions: in vivo; in short: as §3
Mus musculus [10] = assay: Neurotoxicity in mouse assessed as inability to maintain equilibrium on rotarod at 3 mg/kg, ip after 0.5 hrs by rotarod test; format: toxicity, organism-based; design: dose 3 mg/kg, route intraperitoneal; conditions: in vivo
Mus musculus [11] = assay: Neurotoxicity in mouse assessed as inability to maintain equilibrium on rotarod at 10 mg/kg, ip after 0.5 hrs by rotarod test; format: toxicity, organism-based; design: dose 10 mg/kg, route intraperitoneal; conditions: in vivo
Mus musculus [12] = assay: Neurotoxicity in mouse assessed as inability to maintain equilibrium on rotarod at 30 mg/kg, ip after 4 hrs by rotarod test; format: toxicity, organism-based; design: dose 30 mg/kg, route intraperitoneal; conditions: in vivo; in short: as §3
[13] = Neurotoxicity in ip dosed mouse assessed as inability to maintain equilibrium on rotarod by rotarod test; format: toxicity, organism-based; conditions: in vivo
In short: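 Mice dosed ip with a suspension in 0.5% methylcellulose, then placed on a 1 inch knurled plastic rod rotating at 6 rpm. Toxicity = failure to keep equilibrium for at least 1 min in each of three trials.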

[14] = Neurotoxicity in po dosed rat assessed as neurological deficit […]; format: toxicity, organism-based; conditions: in vivo
In short: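 Rats dosed orally with a suspension in 0.5% methylcellulose. Neurological deficit judged by ataxia and loss of placing response and muscle tone.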

Mus musculus [15] = assay: Anticonvulsant activity in ip dosed mouse assessed as protection against maximal electric shock-induced seizures; format: functional; conditions: Mus musculus, ip; read-out: ED50
Rattus norvegicus [16] = assay: Anticonvulsant activity in po dosed rat assessed as protection against maximal electric shock-induced seizures; format: functional
Mus musculus [17] = species on record: Mus musculus; assay: Protective index, ratio of TD50 for neurotoxicity in mouse to ED50 for inhibition of maximal electroshock-induced seizures in mouse; format: functional
Rattus norvegicus [18] = species on record: Rattus norvegicus; assay: Protective index, ratio of TD50 for neurotoxicity in rat to ED50 for inhibition of maximal electroshock-induced seizures in rat; format: functional
Rattus norvegicus [19] = assay: Anticonvulsant activity in rat assessed as protection against maximal electric shock-induced seizures at 30 mg/kg, po after 4 hrs; format: functional, organism-based; design: dose 30 mg/kg
In short: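 MES test in rats dosed orally at 30 mg/kg as a suspension in 0.5% methylcellulose, read at 0.25–4 h. Four rats per time point; result is protected/tested.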

Rattus norvegicus [20] = assay: Neurotoxicity in rat assessed as neurological deficit at 30 mg/kg, po after 0.25 hrs […]; format: toxicity, organism-based; design: dose 30 mg/kg, route oral; conditions: in vivo
In short: (§4)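 Rats given the compound, suspended in 0.5% methylcellulose, by the stated route and dose. Neurological deficit was recorded at the listed times as ataxia and loss of placing response and muscle tone. Reported as number of rats showing toxicity/number tested.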

Rattus norvegicus [21] = assay: Neurotoxicity in rat assessed as neurological deficit at 30 mg/kg, po after 0.5 hrs […]; format: toxicity, organism-based; design: dose 30 mg/kg, route oral; conditions: in vivo; in short: as §4
Rattus norvegicus [22] = assay: Neurotoxicity in rat assessed as neurological deficit at 30 mg/kg, po after 1 hr […]; format: toxicity, organism-based; design: dose 30 mg/kg, route oral; conditions: in vivo; in short: as §4
Rattus norvegicus [23] = assay: Neurotoxicity in rat assessed as neurological deficit at 30 mg/kg, po after 2 hrs […]; format: toxicity, organism-based; design: dose 30 mg/kg, route oral; conditions: in vivo; in short: as §4
Rattus norvegicus [24] = assay: Neurotoxicity in rat assessed as neurological deficit at 30 mg/kg, po after 4 hrs by rotarod test; format: toxicity, organism-based; design: dose 30 mg/kg, route oral; conditions: in vivo; in short: as §4
Rattus norvegicus [25] = assay: Anticonvulsant activity in rat assessed as protection against maximal electric shock-induced seizures at 30 mg/kg, ip after 0.25 hrs; format: functional, organism-based; design: dose 30 mg/kg
In short: (§5)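 Time-to-peak-effect assay: MES protection read at 0.25–4 h after dosing. Mice ip (60–130 mg/kg), rats po (15 or 30 mg/kg) or ip (30 mg/kg). Groups of 4–8; result is protected/tested.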

Rattus norvegicus [26] = assay: Anticonvulsant activity in rat assessed as protection against maximal electric shock-induced seizures at 30 mg/kg, ip after 0.5 hrs; format: functional, organism-based; design: dose 30 mg/kg; in short: as §5
Rattus norvegicus [27] = assay: Anticonvulsant activity in rat assessed as protection against maximal electric shock-induced seizures at 30 mg/kg, ip after 1 hr; format: functional, organism-based; design: dose 30 mg/kg; in short: as §5
Rattus norvegicus [28] = assay: Anticonvulsant activity in rat assessed as protection against maximal electric shock-induced seizures at 30 mg/kg, ip after 2 hrs; format: functional, organism-based; design: dose 30 mg/kg; in short: as §5
Rattus norvegicus [29] = assay: Anticonvulsant activity in rat assessed as protection against maximal electric shock-induced seizures at 30 mg/kg, ip after 4 hrs; format: functional, organism-based; design: dose 30 mg/kg; in short: as §5
Rattus norvegicus [30] = assay: Neurotoxicity in rat assessed as neurological deficit at 30 mg/kg, ip after 1 hr; format: toxicity, organism-based; design: dose 30 mg/kg, route intraperitoneal; conditions: in vivo; in short: as §4
Rattus norvegicus [31] = assay: Neurotoxicity in rat assessed as neurological deficit at 30 mg/kg, ip after 2 hrs; format: toxicity, organism-based; design: dose 30 mg/kg, route intraperitoneal; conditions: in vivo; in short: as §4
Rattus norvegicus [32] = assay: Neurotoxicity in rat assessed as neurological deficit at 30 mg/kg, ip after 4 hrs; format: toxicity, organism-based; design: dose 30 mg/kg, route intraperitoneal; conditions: in vivo; in short: as §4
Mus musculus [33] = assay: Anticonvulsant activity against […] in mouse assessed as increase in tonic threshold at 8 mg/kg, ip by threshold tonic extension test; format: functional, organism-based; design: dose 8 mg/kg
In short: (§6)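 Threshold tonic extension test in mice. The compound was given ip, then pentylenetetrazol was infused until the first twitch and the first clonus. PTZ dose was calculated from the infusion speed. Mean of 8 animals ± S.E.M.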

Mus musculus [34] = assay: Anticonvulsant activity against […] in mouse assessed as increase in tonic threshold at 28 mg/kg, ip by threshold tonic extension test; format: functional, organism-based; design: dose 28 mg/kg; in short: as §6
Rattus norvegicus [35] = assay: Anticonvulsant activity in ip dosed rat assessed as time to show peak effect of protection against maximal electric shock-induced seizures; format: functional; in short: as §5

Cc1cccc(C)c1OCCNC1CCCCC1O (racemic)
0.25 h: Time (Rattus norvegicus [35])
active: Activity (Mus musculus [1]) | Activity (Rattus norvegicus [25]) | Activity (Rattus norvegicus [26]) | Activity (Rattus norvegicus [27])
inactive: Activity (Mus musculus [2]) | Activity (Mus musculus [3]) | Activity (Mus musculus [4]) | Activity (Mus musculus [5]) | Activity (Mus musculus [6]) | Activity (Rattus norvegicus [19]) | Activity (Rattus norvegicus [28]) | Activity (Rattus norvegicus [29]) | Activity (Mus musculus [33]) | Activity (Mus musculus [34])
26.2 mg/kg: ED50 (Rattus norvegicus [16])
Non-toxic: Activity (Mus musculus [10]) | Activity (Mus musculus [11]) | Activity (Mus musculus [12]) | Activity (Rattus norvegicus [20]) | Activity (Rattus norvegicus [21]) | Activity (Rattus norvegicus [22]) | Activity (Rattus norvegicus [23]) | Activity (Rattus norvegicus [24]) | Activity (Rattus norvegicus [30]) | Activity (Rattus norvegicus [31]) | Activity (Rattus norvegicus [32])
3.9: Ratio TD50/ED50 (Mus musculus [17])
> 500 mg/kg: TD50 [14]
>19.06: Ratio TD50/ED50 (Rattus norvegicus [18])
Toxic: Activity (Mus musculus [7]) | Activity (Mus musculus [8]) | Activity (Mus musculus [9])
28.4 mg/kg: TD50 [13]
7.73 mg/kg: ED50 (Mus musculus [15])
